Experiment [1] deals with Carbonic anhydrase 2 (Homo sapiens) (UniProt P00918). As to the kind of experiment: In vitro binding affinity against human carbonic anhydrase II (hCA-II human cloned isozyme). The procedure, abridged:
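Human cloned CA II (3.5 nM) preincubated 10 min at room temperature with activator, then esterase assay following 4-nitrophenolate formation (ε 18,400 M-1·cm-1) at pH 7.40. Nonenzymatic hydrolysis was subtracted. Activator was diluted in water from a 1 mM stock down to 0.1 nM. Activation constant Ka is the mean of at least three determinations.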

Experiment [2] deals with T1, Carbonic anhydrase 4 (Bos taurus) (UniProt Q95323).
T1 sequence (whole entry): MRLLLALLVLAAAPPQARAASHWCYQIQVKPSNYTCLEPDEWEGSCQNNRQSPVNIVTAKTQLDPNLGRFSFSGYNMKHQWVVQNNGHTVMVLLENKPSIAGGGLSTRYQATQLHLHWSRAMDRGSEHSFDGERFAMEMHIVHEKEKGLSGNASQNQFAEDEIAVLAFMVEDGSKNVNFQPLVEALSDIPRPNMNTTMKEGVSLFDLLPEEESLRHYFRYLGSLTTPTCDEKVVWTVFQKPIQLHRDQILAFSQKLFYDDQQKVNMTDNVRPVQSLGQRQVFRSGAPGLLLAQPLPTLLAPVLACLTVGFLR
The experiment is described as follows: In vitro […] activity against bovine carbonic anhydrase IV (bCA IV) purified from lung microsomes. In short, it runs like this: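 Bovine lung microsomal CA IV (31 nM) was preincubated 10 min at room temperature with activator, then assayed by the esterase method. 4-Nitrophenolate formation was measured at pH 7.40 (ε 18,400 M-1·cm-1), minus the uncatalysed rate. Activator came from a 1 mM aqueous stock diluted to 0.1 nM. Ka is the mean of ≥3 runs.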

Experiment [3] addresses Carbonic anhydrase 1 (Homo sapiens) (UniProt P00915). The experiment is described as follows: In vitro binding affinity against human carbonic anhydrase I (hCA-I human cloned isozyme). The procedure, abridged:
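Human cloned CA I (12 nM) preincubated 10 min at room temperature with activator, then esterase assay on 4-nitrophenyl ester hydrolysis. Read-out was 4-nitrophenolate (ε 18,400 M-1·cm-1) at pH 7.40, with nonenzymatic rate subtracted. Activator stock was 1 mM in distilled-deionized water, diluted down to 0.1 nM. Ka is the mean of ≥3 determinations.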

Chain of Carbonic anhydrase 1 (Homo sapiens) (P00915 2-261 limits assumed): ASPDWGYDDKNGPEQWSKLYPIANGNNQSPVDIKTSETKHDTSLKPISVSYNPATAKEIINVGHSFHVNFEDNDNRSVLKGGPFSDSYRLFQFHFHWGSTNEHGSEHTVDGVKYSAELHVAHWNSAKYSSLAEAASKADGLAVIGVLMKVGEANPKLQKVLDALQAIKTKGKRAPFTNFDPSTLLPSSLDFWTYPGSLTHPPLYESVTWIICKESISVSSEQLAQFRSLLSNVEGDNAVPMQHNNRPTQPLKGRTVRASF

On to `O=[N+]([O-])c1ccc(S(=O)(=O)NCCc2c[nH]cn2)cc1`, for which the Ka was found to be 10 µM in experiment [1], 1.8 µM in experiment [2] and 0.14 µM in experiment [3].

On to `CC1(C)C2CCC1(CS(=O)(=O)NCCc1c[nH]cn1)C(=O)C2` (stereo unspecified), for which the Ka was found to be 15 µM in experiment [1], 5.4 µM in experiment [2] and 0.17 µM in experiment [3].

Turning to `O=S(=O)(NCCc1c[nH]cn1)c1ccc(Cl)cc1`, the Ka in experiment [1] was 13 µM; in experiment [2], 2.5 µM; in experiment [3], 0.1 µM.

Consider `Cc1ccc(S(=O)(=O)NCCc2c[nH]cn2)cc1`, for which the Ka in experiment [1] is 28 µM; in experiment [2], 7 µM; in experiment [3] it was 0.24 µM.

Take `O=S(=O)(NCCc1c[nH]cn1)c1cccc2ccccc12`: the Ka was 10 µM in experiment [1], 3.6 µM in experiment [2] and 0.26 µM in experiment [3].

In the case of `O=C(O)c1ccccc1S(=O)(=O)NCCc1c[nH]cn1`, the Ka was 1.2 µM in experiment [1], 0.12 µM in experiment [2] and 0.06 µM in experiment [3].

In the case of `O=S(=O)(NCCc1c[nH]cn1)c1ccc(Br)cc1`, the Ka in experiment [1] is 10 µM; in experiment [2], 3 µM; in experiment [3] it was 0.09 µM.

As to `O=S(=O)(NCCc1c[nH]cn1)c1ccc(F)cc1`, the Ka in experiment [1] came to 12 µM; in experiment [2], 2.4 µM; in experiment [3] it was 0.11 µM.

As for `Cc1cc(C)c(S(=O)(=O)NCCc2c[nH]cn2)c(C)c1`, the results for the Ka in experiment [1], in experiment [2] and in experiment [3] were 35 µM, 5.9 µM and 0.25 µM, respectively.

Regarding `COc1ccc(S(=O)(=O)NCCc2c[nH]cn2)cc1`, the Ka is 22 µM in experiment [1], 6.5 µM in experiment [2] and 0.2 µM in experiment [3].

As to `O=S(=O)(NCCc1c[nH]cn1)C(F)(F)C(F)(F)C(F)(F)C(F)(F)C(F)(F)C(F)(F)C(F)(F)C(F)(F)F`, the Ka in experiment [1] was determined as 0.5 µM; in experiment [2], 0.03 µM; in experiment [3], 0.007 µM.

As for `CN(C)c1cccc2c(S(=O)(=O)NCCc3c[nH]cn3)cccc12`, the Ka was found to be 9 µM in experiment [1], 3.2 µM in experiment [2] and 0.28 µM in experiment [3].

Turning to `Cc1ccccc1S(=O)(=O)NC(=O)NCCc1c[nH]cn1`, the values for the Ka in experiment [1], in experiment [2] and in experiment [3] were 0.15 µM, 0.03 µM and 0.006 µM, respectively.

With `O=S(=O)(NCCc1c[nH]cn1)c1ccccc1`, the Ka is 30 µM in experiment [1], 5 µM in experiment [2] and 0.21 µM in experiment [3].

For `O=S(=O)(NCCc1c[nH]cn1)C(Cl)(Cl)Cl`, the values for the Ka in experiment [1], in experiment [2] and in experiment [3] were 13 µM, 3.6 µM and 0.018 µM, respectively.

In the case of `CN(C)S(=O)(=O)NCCc1c[nH]cn1`, the Ka in experiment [1] was found to be 13 µM; in experiment [2], 5.3 µM; in experiment [3], 0.15 µM.

Consider `Nc1ccc(S(=O)(=O)NCCc2c[nH]cn2)cc1`, for which the Ka in experiment [1] came out at 14 µM; in experiment [2], 4.1 µM; in experiment [3], 0.13 µM.

As to `O=S(=O)(NCCc1c[nH]cn1)c1ccc(I)cc1`, the figures for the Ka in experiment [1], in experiment [2] and in experiment [3] were 10 µM, 3.2 µM and 0.08 µM, respectively.

Take `O=[N+]([O-])c1cccc(S(=O)(=O)NCCc2c[nH]cn2)c1`: the results for the Ka in experiment [1], in experiment [2] and in experiment [3] were 9 µM, 1.5 µM and 0.12 µM, respectively.

In the case of `O=[N+]([O-])c1ccc(S(=O)(=O)NCCc2c[nH]cn2)cc1Cl`, the Ka in experiment [1] was found to be 6 µM; in experiment [2], 1.4 µM; in experiment [3], 0.12 µM.

In the case of `O=S(=O)(NCCc1c[nH]cn1)c1cccs1`, the Ka in experiment [1] came to 5 µM; in experiment [2], 1.1 µM; in experiment [3] it was 0.09 µM.

With `O=C(NCCc1c[nH]cn1)NS(=O)(=O)c1ccc(Cl)cc1`, the Ka in experiment [1] was 0.08 µM; in experiment [2], 0.01 µM; in experiment [3] it was 0.003 µM.

Regarding `Cc1ccc(S(=O)(=O)NC(=O)NCCc2c[nH]cn2)cc1`, the Ka in experiment [1] stood at 0.1 µM; in experiment [2], 0.02 µM; in experiment [3] it was 0.005 µM.

Turning to `O=C(O)c1c(Br)c(Br)c(Br)c(Br)c1S(=O)(=O)NCCc1c[nH]cn1`, the Ka is 0.3 µM in experiment [1], 0.1 µM in experiment [2] and 0.05 µM in experiment [3].

Regarding `O=C(NCCc1c[nH]cn1)NS(=O)(=O)c1ccc(F)cc1`, the Ka in experiment [1] came to 0.09 µM; in experiment [2], 0.02 µM; in experiment [3], 0.004 µM.

Take `O=S(=O)(NCCc1c[nH]cn1)c1c(F)c(F)c(F)c(F)c1F`: the Ka in experiment [1] came out at 0.1 µM; in experiment [2] it was 0.04 µM; in experiment [3] it was 0.006 µM.

As to `CC(=O)Nc1ccc(S(=O)(=O)NCCc2c[nH]cn2)cc1`, the figures for the Ka in experiment [1], in experiment [2] and in experiment [3] were 20 µM, 6 µM and 0.21 µM, respectively.

For the compound `O=C(O)c1cccc(S(=O)(=O)NCCc2c[nH]cn2)c1`, the Ka in experiment [1] was determined as 0.5 µM; in experiment [2], 0.07 µM; in experiment [3], 0.05 µM.

With `O=S(=O)(NCCc1c[nH]cn1)c1cc(Cl)cc(Cl)c1O`, the figures for the Ka in experiment [1], in experiment [2] and in experiment [3] were 7 µM, 0.09 µM and 0.1 µM, respectively.

Take `O=S(=O)(NCCc1c[nH]cn1)C(F)(F)F`: the Ka was found to be 1.2 µM in experiment [1], 0.15 µM in experiment [2] and 0.013 µM in experiment [3].

With `O=C(O)c1ccc(S(=O)(=O)NCCc2c[nH]cn2)cc1`, the Ka turned out to be 0.8 µM in experiment [1], 0.1 µM in experiment [2] and 0.06 µM in experiment [3].

For the compound `NCCc1c[nH]cn1`, the Ka was 125 µM in experiment [1], 41 µM in experiment [2] and 2 µM in experiment [3].

With `O=S(=O)(Cc1ccccc1)NCCc1c[nH]cn1`, the Ka in experiment [1] was determined as 34 µM; in experiment [2], 5.4 µM; in experiment [3], 0.18 µM.

Turning to `O=S(=O)(NCCc1c[nH]cn1)c1ccc2ccccc2c1`, the Ka in experiment [1] amounted to 9 µM; in experiment [2], 3.5 µM; in experiment [3], 0.24 µM.

`O=S(=O)(NCCc1c[nH]cn1)c1cc(Cl)ccc1Cl`: the figures for the Ka in experiment [1], in experiment [2] and in experiment [3] were 5 µM, 0.1 µM and 0.08 µM, respectively.

Regarding `O=S(=O)(NCCc1c[nH]cn1)C(F)(F)C(F)(F)C(F)(F)C(F)(F)F`, the results for the Ka in experiment [1], in experiment [2] and in experiment [3] were 0.9 µM, 0.05 µM and 0.01 µM, respectively.

As for `O=[N+]([O-])c1ccccc1S(=O)(=O)NCCc1c[nH]cn1`, the Ka in experiment [1] stood at 8 µM; in experiment [2], 1.6 µM; in experiment [3] it was 0.13 µM.
